# According to ChEMBL document CHEMBL1177652 (Bioorg Med Chem, 2010):
# What was measured:
# [1] = target: Cholinesterase (Homo sapiens, UniProt P06276); assay: Inhibition of human plasma BChE pretreated for 30 mins by Ellman technique; assay type: cell-free
# [2] = target: Acetylcholinesterase (Homo sapiens, UniProt P22303); assay: Inhibition of human whole RBC AChE pretreated for 30 mins by Ellman technique
# [3] = test system: Rattus norvegicus; assay: Ex vivo inhibition of cholinesterase in Fischer-344 rat plasma at 10 mg/kg, ip after 24 hrs by spectrophotometric analysis; assay type: functional; conditions: Fischer-344, Plasma, route intraperitoneal
# Summary of the method: (§1)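 Anesthetized rats given 10 mg/kg i.p.; predrug blood for resting activity, then samples 5 min to 24 hr, centrifuged, plasma frozen at −80° C. Thawed plasma (10 ul) in 0.1 M sodium phosphate pH 7.4 ± iso-OMPA, then DTNB plus S-butyrylthiocholine; 412 nm read 20 min later, r.t., duplicates. Iso-OMPA-sensitive difference expressed as percent of predrug level.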
# [4] = test system: Rattus norvegicus; assay: Toxicity in Fischer-344 rat assessed as lacrimation and salivation at 10 mg/kg, ip; assay type: organism-based; design: dose 10 mg/kg, route intraperitoneal; conditions: in vivo
# [5] = test system: Rattus norvegicus; assay: Ex vivo inhibition of cholinesterase in Fischer-344 rat plasma at 10 mg/kg, ip after 60 mins by spectrophotometric analysis; assay type: functional; conditions: Fischer-344, Plasma, 1 h, route intraperitoneal; summary of the method: as §1
# [6] = test system: Rattus norvegicus; assay: Toxicity in Fischer-344 rat assessed as tremor at 10 mg/kg, ip; assay type: organism-based; design: dose 10 mg/kg, route intraperitoneal; conditions: in vivo
# Acetylcholinesterase, sequence (P22303 whole entry): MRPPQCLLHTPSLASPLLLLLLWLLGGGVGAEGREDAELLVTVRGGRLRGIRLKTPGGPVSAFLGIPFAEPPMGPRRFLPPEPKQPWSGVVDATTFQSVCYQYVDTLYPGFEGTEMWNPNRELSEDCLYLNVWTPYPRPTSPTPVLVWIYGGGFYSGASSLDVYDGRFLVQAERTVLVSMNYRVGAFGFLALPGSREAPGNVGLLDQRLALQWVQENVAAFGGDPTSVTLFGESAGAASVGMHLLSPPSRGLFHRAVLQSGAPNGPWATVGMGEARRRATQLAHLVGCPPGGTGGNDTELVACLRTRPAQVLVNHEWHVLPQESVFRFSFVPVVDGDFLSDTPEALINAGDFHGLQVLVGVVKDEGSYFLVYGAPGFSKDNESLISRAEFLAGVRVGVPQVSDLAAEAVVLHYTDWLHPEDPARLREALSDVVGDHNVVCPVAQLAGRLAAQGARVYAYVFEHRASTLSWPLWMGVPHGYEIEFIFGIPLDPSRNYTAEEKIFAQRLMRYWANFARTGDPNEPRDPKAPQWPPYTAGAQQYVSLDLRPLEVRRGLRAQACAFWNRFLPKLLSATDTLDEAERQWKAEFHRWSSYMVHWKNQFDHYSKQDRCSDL
# Cholinesterase, sequence (P06276 whole entry): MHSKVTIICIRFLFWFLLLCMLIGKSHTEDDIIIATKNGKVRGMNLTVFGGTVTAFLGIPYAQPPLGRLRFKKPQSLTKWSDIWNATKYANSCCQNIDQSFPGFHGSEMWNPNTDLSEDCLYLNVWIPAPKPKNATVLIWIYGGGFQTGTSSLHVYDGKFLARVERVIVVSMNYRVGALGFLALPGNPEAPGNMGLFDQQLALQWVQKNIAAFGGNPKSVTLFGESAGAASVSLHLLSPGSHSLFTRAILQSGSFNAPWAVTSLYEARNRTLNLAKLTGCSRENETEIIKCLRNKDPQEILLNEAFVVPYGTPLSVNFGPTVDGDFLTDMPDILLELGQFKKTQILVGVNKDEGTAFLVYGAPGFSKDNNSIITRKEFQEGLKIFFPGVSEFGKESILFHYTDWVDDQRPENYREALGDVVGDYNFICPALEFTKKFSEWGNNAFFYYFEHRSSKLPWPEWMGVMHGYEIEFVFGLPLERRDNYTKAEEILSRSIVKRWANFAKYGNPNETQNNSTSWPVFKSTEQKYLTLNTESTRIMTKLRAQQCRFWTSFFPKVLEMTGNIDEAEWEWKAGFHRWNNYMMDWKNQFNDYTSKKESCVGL
SMILES,IC50 [1] [nM],IC50 [2] [nM],other results
CN(C)c1cccc(OC(=O)Nc2ccccc2)c1,18000,2500,–
C[N+](C)(C)c1cccc(OC(=O)Nc2ccccc2)c1,18000,1870,–
Cc1ccccc1NC(=O)Oc1ccc2c(c1)[C@]1(C)CC[N+](C)(C)C1N2C (some centres not stated),–,14.6,–
CC(C)c1ccc(NC(=O)Oc2ccc3c(c2)[C@]2(C)CC[N+](C)(CCc4ccccc4)C2N3C)cc1 (some centres not stated),–,300,–
O=C(Nc1ccccc1)Oc1cccnc1,> 30000,> 30000,–
C[n+]1cccc(OC(=O)Nc2ccccc2)c1,–,> 30000,–
CNC(=O)Oc1ccc2c(c1)[C@]1(C)CC[N+](C)(C)C1N2C (some centres not stated),–,26.1,–
CN1c2ccc(OC(=O)Nc3ccccc3)cc2[C@]2(C)CC[N+](C)(C)C12 (some centres not stated),–,25.4,–
CC(C)c1ccc(NC(=O)Oc2ccc3c(c2)[C@]2(C)CC[N+](C)(C)C2N3C)cc1.[Br-] (some centres not stated),–,145,inhibition in vivo at 10 mg/kg [3]: 33%; Activity [4]: Non-toxic; inhibition in vivo at 10 mg/kg [5]: 66%; Activity [6]: Non-toxic
CN(C)C(=O)Oc1cccc([N+](C)(C)C)c1 [NEOSTIGMINE METHYLSULFATE],60,–,–
